pIC50: −log10 of the molar value.
Legend:
Assay type in all cases: functional, cell-based
[1] = test system: G-361; assay: Cytotoxicity against human G361 cells after 72 hrs by calcein acetoxymethyl assay
How it was run: (§1)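 Tumour cells kept in DMEM at 37 °C, 5% CO₂, 100% humidity; seeded at about 1.25 × 10⁵ cells/ml and preincubated 12 h. Compounds added at 0.5–50 μM (0.5–200 μM for FeCl₃·6H₂O) for 72 h. Live cells then stained 1 h with calcein AM and fluorescence read at 485/538 nm. IC₅₀ estimated as concentration lethal to 50% of cells; mean of three values.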

[2] = test system: HOS; assay: Cytotoxicity against human HOS cells after 72 hrs by calcein acetoxymethyl assay; how it was run: as §1
[3] = test system: K562; assay: Cytotoxicity against human K562 cells after 72 hrs by calcein acetoxymethyl assay; how it was run: as §1
[4] = test system: MCF7; assay: Cytotoxicity against human MCF7 cells after 72 hrs by calcein acetoxymethyl assay; how it was run: as §1

Row | Compound | pIC50 ([1]; g-361) | pIC50 ([2]; hos) | pIC50 ([3]; k562) | pIC50 ([4]; mcf7) | pIC50 ([1]; Homo sapiens, G-361, 72 h) | pIC50 ([2]; Homo sapiens, HOS, 72 h) | pIC50 ([3]; Homo sapiens, K562, 72 h) | pIC50 ([4]; Homo sapiens, MCF7, 72 h)
1 | FeCl3.6H2O | < 3.70 | < 3.70 | < 3.70 | < 3.70 | – | – | – | –
2 | OC[C@@H]1O[C@H](n2cnc3c(NCc4ccc(OC(F)(F)F)cc4)ncnc32)[C@@H](O)[C@H]1O | – | – | – | – | < 4.30 | < 4.30 | < 4.30 | < 4.30
3 | OC[C@@H]1O[C@H](n2cnc3c(NCc4ccc(F)cc4)ncnc32)[C@@H](O)[C@H]1O | – | – | – | – | < 4.30 | < 4.30 | < 4.30 | < 4.30

— ChEMBL document CHEMBL1151795, “Novel iron complexes bearing N6-substituted adenosine derivatives: synthesis, magnetic, 57Fe Mössbauer, DFT, and in vitro cytotoxicity studies” (Bioorg Med Chem, 2008)
